Screens as filed in PubChem BioAssay.
FN deposition inh – fibronectin deposition inhibition. 350,000 compounds, 0.086% hits. AID 743247. inhibition, % at 12.6 µM. AH1F fibroblasts, Alexa488-fibronectin deposition fluorescence, overnight;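 active means mean inhibition across replicates of 30% or more, regardless of how many single replicates reach that level; inconclusive means mean under 30% yet at least half of replicates reach 30%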;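 further: positive control wells lacked labelled fibronectin entirely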
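Material – AH1F fibroblast monolayer, labelled fibronectin deposition · Reagent – labelled fibronectin 24 nM · Timing – 1 h adhesion, overnight exposure · Measured by – fluorescence at 485 nm excitation, 525 nm emission · Read-out – inhibition of fibronectin deposition signal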
SR-BI uptake up – SR-BI HDL lipid transfer activation; CHO ldlA[mSR-BI] cells, DiI-HDL uptake fluorescence, 3 h; 100 = double the neutral-control signal; activation, % at 12.5 µM; 320,000 compounds, 0.096% hits;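 active means mean replicate activation of at least 60% and every replicate at or above 60%; inconclusive means mean or all-replicate condition met, but not both; inactive means mean below 60% and not all replicates reaching 60%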;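 further: 0% = median plate neutral-control signal and 100% = twice that signal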
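Assay system: CHO ldlA[mSR-BI] cells, LDL receptor-null, SR-BI overexpressing; medium: Ham's F12 with 0.5% BSA, HEPES 25 mM, pH 7.4; also added: DiI-HDL 10 µg/mL; timing: 3 h uptake period with compound, 37 °C; signal: DiI fluorescence, bottom read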
Efflux pump mplx – blocks antifungal efflux pumps in multiplex yeast assay; S. cerevisiae Candida pump triplex, Nile Red efflux; AID 485275; 330,000 compounds, 0.44% hits; inhibition, % at 10 µM;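 active means plate passing quality check with inhibition over a set limit, or well fluorescence over plate mean plus 4 SD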;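 further: Nile Red retained in pooled yeast measured as flow cytometry median fluorescence; 0% = buffer negative control and 100% = Enniatin B positive control; higher means more Nile Red kept so more efflux inhibition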
CaV13 ICDI inh – Primary screen for inhibitors of IQ motif and Ca2+-dependent inactivation inhibitor domain binding in CACNA1D, Förster resonance energy transfer in living cells, …; HEK cells, CFP/YFP FRET ICDI-IQ, plate reader, 10 min; percent FRET-ratio fall versus neutral wells; inhibition, % at 12.3 µM; 340,000 compounds, 0.098% hits;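 active means mean replicate inhibition of at least 30% and at least 1% of replicates passing that level; inconclusive means only one of the two criteria is met; inactive means neither criterion is met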;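 further: 0% = median of the neutral control wells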
SR-BI DiI inh – inhibitors of mouse SR-BI mediated HDL lipid uptake | Q61009 | ldlA[mSR-BI] CHO cells, DiI-HDL uptake fluorescence, 3 h | inhibition, % at 12.5 µM | 320,000 compounds, 0.96% hits;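 active means mean replicate inhibition of at least 70% and a set share of replicates each scoring 70 or more; inconclusive means meets just one of the two criteria; inactive means fails both criteria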;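 further: 0% = median of neutral control wells and 100% = median of positive control wells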
Target sequence (Q61009 whole entry, looked up): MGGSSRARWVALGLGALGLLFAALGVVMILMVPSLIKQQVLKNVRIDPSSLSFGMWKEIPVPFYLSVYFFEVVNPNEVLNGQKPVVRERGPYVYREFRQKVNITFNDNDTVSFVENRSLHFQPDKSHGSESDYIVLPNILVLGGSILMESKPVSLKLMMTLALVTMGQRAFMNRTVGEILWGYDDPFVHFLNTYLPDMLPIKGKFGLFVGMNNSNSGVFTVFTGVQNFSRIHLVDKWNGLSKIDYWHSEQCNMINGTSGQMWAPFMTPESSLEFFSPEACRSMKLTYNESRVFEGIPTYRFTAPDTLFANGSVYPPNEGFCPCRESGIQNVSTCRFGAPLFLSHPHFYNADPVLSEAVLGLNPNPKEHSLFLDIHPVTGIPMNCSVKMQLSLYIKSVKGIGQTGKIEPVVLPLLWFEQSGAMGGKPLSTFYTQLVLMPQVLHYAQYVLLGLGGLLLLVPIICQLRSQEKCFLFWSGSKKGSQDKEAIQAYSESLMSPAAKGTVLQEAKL
Yeast cmpd fluor – flagged as fluorescent in efflux inhibitor counter-screen. fluorescence ratio to DMSO, % at 10 µM. AID 588517. shares compounds with Efflux pump mplx. S. cerevisiae AD/pABC3, compound fluorescence, flow cytometry. 1,700 compounds, 4% hits;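 active means fluorescence ratio to DMSO above its plate's cutoff, the plate mean ratio plus 5 SD, cut at about 210% in these data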;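 further: unstained yeast with no Nile Red so the signal is compound autofluorescence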
Mdr1 pump inh – inhibitors of Candida albicans Mdr1 efflux pump | shares compounds with Efflux pump mplx | S. cerevisiae AD/CaMDR1, Nile Red efflux, flow cytometry | inhibition, % at 10 µM | 1,700 compounds, 1% hits | AID 588518; in the data active means inhibition above about 26%;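 further: 0% = DMSO vehicle and 100% = reference inhibitor; higher means more Nile Red retained so more efflux inhibition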
Cdr2 pump inh – blocks the Candida albicans Cdr2 efflux pump in yeast; shares compounds with Efflux pump mplx; S. cerevisiae AD/CaCDR2, Nile Red retention, flow cytometry; Nile Red retention ratio vs DMSO, % at 10 µM; 1,700 compounds, 4% hits; AID 588520; in the data active means Nile Red retention ratio vs DMSO above about 190%;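 further: higher ratio means more blocking of Cdr2 efflux of the dye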
CaCdr1 efflux inh – blocks the Candida albicans Cdr1 efflux pump in yeast. 1,700 compounds, 1% hits. inhibition, % at 10 µM. AID 588522. shares compounds with Efflux pump mplx. S. cerevisiae AD/CaCDR1, Nile Red efflux, flow cytometry;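 active means inhibition above the screen-wide mean plus twice its standard deviation, cut at about 32% in these data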
* hit, by the source's call; ? = inconclusive; nt = no result shown; + = active, no number. A selection: hits, their analogues and other compounds. The true share with any hit is near 1.2%.

SMILES	FN deposition inh	SR-BI uptake up	Efflux pump mplx	CaV13 ICDI inh	SR-BI DiI inh	Yeast cmpd fluor	Mdr1 pump inh	Cdr2 pump inh	CaCdr1 efflux inh
CCCOc1ccc(C(=O)Nc2ccc(NC(=O)c3cccs3)cc2)cc1	0	-5	1.7*	-2	5	105	0	117	0
COc1ccc(C(C(=O)NC(C)(C)C)N(CCO)C(=O)CCC(=O)Nc2cc(C)on2)cc1 (configuration not stated)	8	nt	0	-3	nt	97	0	102	0
COc1ccc(S(=O)(=O)N2CCOCC2)cc1OC	-2	12	0	-3	-12	nt	nt	nt	nt
CC(=O)N1C[C@@H]2C(c3ccc(Br)cc3)[C@H](C1)N2C(=O)NC(C)C (some centres not stated)	-15	nt	nt	nt	nt	nt	nt	nt	nt
CCN(Cc1nc2cc(Cl)ccc2c(=O)[nH]1)C(=O)c1cccc(OCc2c(C)noc2C)c1	-15	-16	1.6*	-6	16	95	0	87	0
CC(C)C#Cc1cnc2c(c1)C(=O)N([C@@H](C)CO)C[C@@H](C)[C@@H](CN(C)Cc1ccccc1F)O2	0	nt	nt	nt	nt	nt	nt	nt	nt
COc1ccc(NC(=O)c2[nH]c(C)c(C(C)=O)c2C)cc1S(=O)(=O)N1CCOCC1	2	-64	0	-5	64	nt	nt	nt	nt
CCCN1C[C@@H](C)[C@@H](OC)CN(C)C(=O)c2cc(NC(=O)C3CC3)ccc2OC[C@H]1C	0	nt	nt	nt	nt	nt	nt	nt	nt
O=C(COc1ccc2ccc(=O)oc2c1)N1CCN(C(=O)C2COc3ccccc3O2)CC1 (configuration not stated)	9	-41	0	-2	41	nt	nt	nt	nt
Cc1ccc(-n2c(C)cc(/C([O-])=C(/C(=S)Nc3ccc(F)c(Cl)c3)[n+]3ccccc3)c2C)cc1	-9	-41	0.9*	nt	41	101	0	94	0
O=C(C[C@@H]1CC[C@H]2[C@@H](COC[C@@H](O)CN2Cc2cccc(C(F)(F)F)c2)O1)NCc1ccc(F)cc1	-1	nt	nt	nt	nt	nt	nt	nt	nt
O=C(C[C@H]1CC[C@@H]2NC[C@H](O)COC[C@H]2O1)NCCN1CCCC1	-5	nt	nt	nt	nt	nt	nt	nt	nt
Cc1ccc(C(=O)OCC(=O)Nc2ccccc2)cc1NC(=O)c1ccco1	1	8	0	-4	-8	nt	nt	nt	nt
COC(=O)c1ccc(S(=O)(=O)NCc2ccc(OC)cc2)n1C	-3	-8	2.5*	-1	8	102	0	98	0
O=C(O)CC/C(=N/NC(=O)c1ccc(-c2ccccc2)cc1)c1ccccc1	2	-24	0	-7	24	nt	nt	nt	nt
COc1cccc(-c2cc(C(=O)Nc3cc(C)n(Cc4ccc(Cl)cc4)n3)no2)c1	nt	-68	0	-8	68	nt	nt	nt	nt
NNC(=O)c1cc(-c2cccs2)nc2ccccc12	-1	nt	0	-16	nt	nt	nt	nt	nt
COc1ccc(NC(=O)Cn2c(=O)n(CCC(=O)NCC3CCCO3)c(=O)c3cc(OC)c(OC)cc32)cc1 (configuration not stated)	5	-8	0	-7	8	nt	nt	nt	nt
COc1ccc2cc(C#N)c(N3CCN(Cc4nnnn4CCC(C)C)CC3)nc2c1	4	-46	0.7*	-4	46	118	0	116	0
O=C(Cc1ccccc1[N+](=O)[O-])Nc1ccc2c(c1)OCO2	-3	1	1.3*	-3	-1	103	0	89	0
Cc1ccc(S(=O)(=O)CCSc2nccn2C)cc1	2	15	3.3*	-6	-15	98	0	99	0
CCCCC(CC)CN=C(N)NC(N)=NCCCCCCN=C(N)NC(N)=NCC(CC)CCCC (configuration not stated)	nt	10	2.2*	nt	-10	93	0	131	0
Cc1ccc(C(C)NC(=O)c2c(-c3ccccc3)noc2C)cc1C (configuration not stated)	-1	-15	5.7*	-5	15	75	0	91	0
CC(=O)N1[C@@H]2CN(S(C)(=O)=O)C[C@H]1C2c1ccccc1 (some centres not stated)	-5	nt	nt	nt	nt	nt	nt	nt	nt
Cc1ccc(C)c(OCc2cc(C(=O)N(C)Cc3nccs3)no2)c1	7	-8	0	-3	8	182	1	110	1
SMILES	FN deposition inh	SR-BI uptake up	Efflux pump mplx	CaV13 ICDI inh	SR-BI DiI inh	Yeast cmpd fluor	Mdr1 pump inh	Cdr2 pump inh	CaCdr1 efflux inh
CCOc1ccccc1-c1nc(-c2ccc(NC(=O)c3ccc(Br)o3)cc2)no1	nt	nt	0	nt	nt	nt	nt	nt	nt
C=CCn1c(SCC(=O)Nc2ccc(C(=O)OCC)cc2)nnc1-c1sc(N)nc1C	nt	-20	0	-1	20	nt	nt	nt	nt
O=C(C[C@@H]1CC[C@@H]2[C@H](COC[C@H](O)CN2Cc2cc(F)cc(F)c2)O1)NC1CCC1	-13	nt	nt	nt	nt	nt	nt	nt	nt
O=C(NCc1ccccc1)c1ccc(S(=O)(=O)N2CCCc3ccccc32)cc1	-7	-28	0	-3	28	nt	nt	nt	nt
CO[C@@H]1CN(C)C(=O)c2ccc(NS(=O)(=O)c3ccccc3)cc2OC[C@@H](C)N(Cc2cccnc2)C[C@@H]1C	-3	nt	nt	nt	nt	nt	nt	nt	nt
CCC(=O)N[C@H]1CC[C@H](CCNC(=O)Nc2ccc(C(F)(F)F)cc2)O[C@@H]1CO	-12	nt	nt	nt	nt	nt	nt	nt	nt
O=C(NCc1ccco1)/C(=C/C=C\c1ccccc1)NC(=O)c1ccc(Br)o1	3	-13	7.6*	-6	13	111	0	105	0
CN(C)/C(CN1CCN(C=O)CC1)=C1\N=C(c2ccccc2)OC1=O	-3	0	0.5*	-4	0	98	0	94	0
O=C(CCC1CCCCC1)NNC(=O)NC12CC3CC(CC(C3)C1)C2	-12	14	0.7*	-5	-14	98	0	87	0
Cc1ccccc1OCC(=O)NCCc1nc2ccccc2[nH]1	-1	0	15*	-3	0	96	0	95	0
Cc1ccc2sc(N(CCCN(C)C)C(=O)c3nc4ccccc4s3)nc2c1C	1	-28	0	-2	28	nt	nt	nt	nt
